# Where “and” joins values, the source holds several entries; their conditions need not be identical. Equal values may be shown once.
# What was measured:
# Assay type in all cases: toxicity, cell-based
# HEK-293T [1] = experiment: Incucyte cell viability with HEK293T; conditions: human, 10 µM, compound concentration 10 uM; also: filed as whole numbers so only -1 and 0 and 1 occur
# U2OS [2] = experiment: Multiplex assay against U2OS; conditions: human, 10 µM, compound concentration 10 uM
# Outline: (§1)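 Imaging took place on a CQ1 microscope at 37°C and 5% CO2 once compound had been added to live cells stained at seeding with Hoechst33342, BioTracker Green Microtubule Cytoskeleton Dye, MitoTracker Red and Annexin V Alexa Fluor 680. CellPathfinder machine-learning gating classed cells as Hoechst high-intensity objects or normal cells, classed normal cells as having healthy, pyknosed or fragmented nuclei, and classed pyknosed cells as mitotic or apoptotic. Tubulin, mitochondrial-mass and membrane-permeability phenotypes are per cents of the healthy-nucleus cells.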
# U2OS [3] = experiment: Incucyte cell viability with U2OS; conditions: human, 10 µM, compound concentration 10 uM; also: filed as whole numbers so only -1 and 0 and 1 occur
# Fibroblast [4] = experiment: Incucyte cell viability with human fibroblast; conditions: 10 µM, compound concentration 10 uM; also: filed as whole numbers so only -1 and 0 and 1 occur
# HEK-293T [5] = experiment: Multiplex assay against HEK293T; conditions: human, 10 µM, compound concentration 10 uM; outline: as §1;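 as to Population Tubulin-Different-Phenotype (%): share of the cells with healthy nuclei that show this phenotype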
# Fibroblast [6] = experiment: Multiplex assay against human fibroblast; conditions: 10 µM, compound concentration 10 uM; outline: as §1
# [7] = 6 h, replicate number 1, timepoint 6 hours
# [8] = 12 h, replicate number 1, timepoint 12 hours
# [9] = 18 h, replicate number 1, timepoint 18 hours
# [10] = 24 h, replicate number 1, timepoint 24 hours
compound,measurement,setting,value
CNCc1ccccc1-c1csc([C@H](C)Nc2nc(C)nc3cc(OC)c(OC)cc23)c1 [BAY-294],Growth Rate,HEK-293T [1]; [7],0
same,Growth Rate,HEK-293T [1]; [8],0
same,Growth Rate,HEK-293T [1]; [9],0
same,Growth Rate,HEK-293T [1]; [10],0
same,Population Apoptotic (%),"U2OS [2]; 12 h, replicate 1",76% and 59%
same,Population Hoechst High Intensity Objects (%),"U2OS [2]; 12 h, replicate 1",7% and 6% and 3%
same,Population Membrane Permeable-Phenotype (%),"U2OS [2]; 12 h, replicate 1",100% and 75% and 50%
same,Population Mitochondria Different-Phenotype (%),"U2OS [2]; 12 h, replicate 1",100% and 90% and 41%
same,Population Mitotic Cells (%),"U2OS [2]; 12 h, replicate 1",23% and 40%
same,Population Normal (%),"U2OS [2]; 12 h, replicate 1",92% and 93% and 96%
same,Population Tubulin-Different-Phenotype (%),"U2OS [2]; 12 h, replicate 1",100% and 97%
same,Population Apoptotic (%),"U2OS [2]; 12 h, replicate 2",54% and 57% and 68%
same,Population Healthy Nuclei (%),"U2OS [2]; 12 h, replicate 2",38% and 23% and 66%
same,Population Membrane Permeable-Phenotype (%),"U2OS [2]; 12 h, replicate 2",88% and 86% and 54%
same,Population Mitochondria Different-Phenotype (%),"U2OS [2]; 12 h, replicate 2",96% and 93% and 66%
same,Population Mitotic Cells (%),"U2OS [2]; 12 h, replicate 2",45% and 42% and 31%
same,Population Normal (%),"U2OS [2]; 12 h, replicate 2",88% and 44%
same,Population Apoptotic (%),"U2OS [2]; 24 h, replicate 1",90% and 93% and 54%
same,Population Membrane Permeable-Phenotype (%),"U2OS [2]; 24 h, replicate 1",100% and 54%
same,Population Mitochondria Different-Phenotype (%),"U2OS [2]; 24 h, replicate 1",100% and 75%
same,Population Normal (%),"U2OS [2]; 24 h, replicate 1",94% and 86% and 96%
same,Population Pyknosed Nuclei (%),"U2OS [2]; 24 h, replicate 1",57% and 70%
same,Population Tubulin-Different-Phenotype (%),"U2OS [2]; 24 h, replicate 1",100%
same,Population Apoptotic (%),"U2OS [2]; 24 h, replicate 2",92% and 52% and 78%
same,Population Fragmented Nuclei (%),"U2OS [2]; 24 h, replicate 2",30% and 52%
same,Population Membrane Permeable-Phenotype (%),"U2OS [2]; 24 h, replicate 2",66% and 85%
same,Population Mitochondria Different-Phenotype (%),"U2OS [2]; 24 h, replicate 2",76% and 92%
same,Population Normal (%),"U2OS [2]; 24 h, replicate 2",82% and 92% and 45%
same,Population Pyknosed Nuclei (%),"U2OS [2]; 24 h, replicate 2",55% and 31% and 27%
same,Population Tubulin-Different-Phenotype (%),"U2OS [2]; 24 h, replicate 2",98% and 85%
same,Population Apoptotic (%),"U2OS [2]; 48 h, replicate 1",98%
same,Population Fragmented Nuclei (%),"U2OS [2]; 48 h, replicate 1",36%
same,Population Healthy Nuclei (%),"U2OS [2]; 48 h, replicate 1",1%
same,Population Hoechst High Intensity Objects (%),"U2OS [2]; 48 h, replicate 1",13%
same,Population Membrane Permeable-Phenotype (%),"U2OS [2]; 48 h, replicate 1",100%
same,Population Mitochondria Different-Phenotype (%),"U2OS [2]; 48 h, replicate 1",100%
same,Population Mitotic Cells (%),"U2OS [2]; 48 h, replicate 1",1%
same,Population Normal (%),"U2OS [2]; 48 h, replicate 1",86%
same,Population Pyknosed Nuclei (%),"U2OS [2]; 48 h, replicate 1",62%
same,Population Tubulin-Different-Phenotype (%),"U2OS [2]; 48 h, replicate 1",100%
same,Population Apoptotic (%),"U2OS [2]; 48 h, replicate 2",70%
same,Population Fragmented Nuclei (%),"U2OS [2]; 48 h, replicate 2",44%
same,Population Healthy Nuclei (%),"U2OS [2]; 48 h, replicate 2",18%
same,Population Hoechst High Intensity Objects (%),"U2OS [2]; 48 h, replicate 2",61%
same,Population Mitotic Cells (%),"U2OS [2]; 48 h, replicate 2",30%
same,Population Normal (%),"U2OS [2]; 48 h, replicate 2",38%
same,Population Pyknosed Nuclei (%),"U2OS [2]; 48 h, replicate 2",37%
same,Growth Rate,"U2OS [3]; 0 h, replicate number 1, timepoint 0 hours",0
same,Growth Rate,U2OS [3]; [7],0
same,Growth Rate,U2OS [3]; [8],0
same,Growth Rate,U2OS [3]; [9],0
same,Growth Rate,U2OS [3]; [10],0
same,Growth Rate,Fibroblast [4]; [7],0
same,Growth Rate,Fibroblast [4]; [8],0
same,Growth Rate,Fibroblast [4]; [9],0
same,Growth Rate,Fibroblast [4]; [10],0
same,Population Apoptotic (%),"HEK-293T [5]; 12 h, replicate 1",83% and 29% and 42%
same,Population Fragmented Nuclei (%),"HEK-293T [5]; 12 h, replicate 1",16% and 15% and 12%
same,Population Hoechst High Intensity Objects (%),"HEK-293T [5]; 12 h, replicate 1",19% and 16% and 22%
same,Population Normal (%),"HEK-293T [5]; 12 h, replicate 1",80% and 83% and 77%
same,Population Pyknosed Nuclei (%),"HEK-293T [5]; 12 h, replicate 1",82% and 39% and 67%
same,Population Tubulin-Different-Phenotype (%),"HEK-293T [5]; 12 h, replicate 1",50% and 90% and 54%
same,Total Cell Count,"HEK-293T [5]; 12 h, replicate 1",623 and 618
same,Population Mitochondria Different-Phenotype (%),"HEK-293T [5]; 12 h, replicate 2",86% and 88% and 34%
same,Population Normal (%),"HEK-293T [5]; 12 h, replicate 2",88% and 95% and 96%
same,Population Tubulin-Different-Phenotype (%),"HEK-293T [5]; 12 h, replicate 2",71% and 72% and 98%
same,Total Cell Count,"HEK-293T [5]; 12 h, replicate 2",864 and 1201
same,Population Apoptotic (%),"HEK-293T [5]; 24 h, replicate 1",71% and 57% and 28%
same,Population Fragmented Nuclei (%),"HEK-293T [5]; 24 h, replicate 1",22% and 24% and 13%
same,Population Hoechst High Intensity Objects (%),"HEK-293T [5]; 24 h, replicate 1",14% and 18% and 13%
same,Population Mitotic Cells (%),"HEK-293T [5]; 24 h, replicate 1",28% and 42% and 72%
same,Population Normal (%),"HEK-293T [5]; 24 h, replicate 1",85% and 81% and 86%
same,Population Pyknosed Nuclei (%),"HEK-293T [5]; 24 h, replicate 1",77% and 61% and 26%
same,Total Cell Count,"HEK-293T [5]; 24 h, replicate 1",631 and 647
same,Population Fragmented Nuclei (%),"HEK-293T [5]; 24 h, replicate 2",8% and 5% and 12%
same,Population Membrane Permeable-Phenotype (%),"HEK-293T [5]; 24 h, replicate 2",11% and 30%
same,Population Normal (%),"HEK-293T [5]; 24 h, replicate 2",87% and 92% and 96%
same,Population Tubulin-Different-Phenotype (%),"HEK-293T [5]; 24 h, replicate 2",49% and 76% and 94%
same,Total Cell Count,"HEK-293T [5]; 24 h, replicate 2",903 and 1682
same,Population Apoptotic (%),"HEK-293T [5]; 48 h, replicate 1",79%
same,Population Fragmented Nuclei (%),"HEK-293T [5]; 48 h, replicate 1",31%
same,Population Healthy Nuclei (%),"HEK-293T [5]; 48 h, replicate 1",0%
same,Population Hoechst High Intensity Objects (%),"HEK-293T [5]; 48 h, replicate 1",18%
same,Population Membrane Permeable-Phenotype (%),"HEK-293T [5]; 48 h, replicate 1",0%
same,Population Mitochondria Different-Phenotype (%),"HEK-293T [5]; 48 h, replicate 1",100%
same,Population Mitotic Cells (%),"HEK-293T [5]; 48 h, replicate 1",20%
same,Population Normal (%),"HEK-293T [5]; 48 h, replicate 1",81%
same,Population Pyknosed Nuclei (%),"HEK-293T [5]; 48 h, replicate 1",68%
same,Population Tubulin-Different-Phenotype (%),"HEK-293T [5]; 48 h, replicate 1",100%
same,Population Apoptotic (%),"HEK-293T [5]; 48 h, replicate 2",96%
same,Population Fragmented Nuclei (%),"HEK-293T [5]; 48 h, replicate 2",17%
same,Population Healthy Nuclei (%),"HEK-293T [5]; 48 h, replicate 2",33%
same,Population Hoechst High Intensity Objects (%),"HEK-293T [5]; 48 h, replicate 2",6%
same,Population Membrane Permeable-Phenotype (%),"HEK-293T [5]; 48 h, replicate 2",6%
same,Population Mitochondria Different-Phenotype (%),"HEK-293T [5]; 48 h, replicate 2",87%
same,Population Mitotic Cells (%),"HEK-293T [5]; 48 h, replicate 2",3%
same,Population Normal (%),"HEK-293T [5]; 48 h, replicate 2",93%
same,Population Pyknosed Nuclei (%),"HEK-293T [5]; 48 h, replicate 2",49%
same,Population Tubulin-Different-Phenotype (%),"HEK-293T [5]; 48 h, replicate 2",96%
same,Population Apoptotic (%),"Fibroblast [6]; 12 h, replicate 1",43% and 56% and 82%
same,Population Fragmented Nuclei (%),"Fibroblast [6]; 12 h, replicate 1",26% and 31% and 27%
same,Population Membrane Permeable-Phenotype (%),"Fibroblast [6]; 12 h, replicate 1",18% and 34% and 33%
same,Population Normal (%),"Fibroblast [6]; 12 h, replicate 1",70% and 93% and 84%
same,Population Pyknosed Nuclei (%),"Fibroblast [6]; 12 h, replicate 1",25% and 52% and 62%
same,Population Tubulin-Different-Phenotype (%),"Fibroblast [6]; 12 h, replicate 1",34% and 69% and 83%
same,Population Apoptotic (%),"Fibroblast [6]; 12 h, replicate 2",78% and 55% and 57%
same,Population Fragmented Nuclei (%),"Fibroblast [6]; 12 h, replicate 2",54% and 37% and 46%
same,Population Hoechst High Intensity Objects (%),"Fibroblast [6]; 12 h, replicate 2",27% and 35% and 55%
same,Population Mitotic Cells (%),"Fibroblast [6]; 12 h, replicate 2",21% and 45% and 42%
same,Population Normal (%),"Fibroblast [6]; 12 h, replicate 2",72% and 64% and 44%
same,Population Pyknosed Nuclei (%),"Fibroblast [6]; 12 h, replicate 2",31% and 19% and 30%
same,Population Tubulin-Different-Phenotype (%),"Fibroblast [6]; 12 h, replicate 2",77% and 56% and 100%
same,Population Apoptotic (%),"Fibroblast [6]; 24 h, replicate 1",54% and 89%
same,Population Fragmented Nuclei (%),"Fibroblast [6]; 24 h, replicate 1",17% and 38% and 29%
same,Population Hoechst High Intensity Objects (%),"Fibroblast [6]; 24 h, replicate 1",41% and 14% and 31%
same,Population Normal (%),"Fibroblast [6]; 24 h, replicate 1",58% and 85% and 68%
same,Population Pyknosed Nuclei (%),"Fibroblast [6]; 24 h, replicate 1",32% and 54% and 49%
same,Population Tubulin-Different-Phenotype (%),"Fibroblast [6]; 24 h, replicate 1",31% and 43% and 83%
same,Population Apoptotic (%),"Fibroblast [6]; 24 h, replicate 2",31% and 93% and 78%
same,Population Fragmented Nuclei (%),"Fibroblast [6]; 24 h, replicate 2",33% and 60% and 52%
same,Population Hoechst High Intensity Objects (%),"Fibroblast [6]; 24 h, replicate 2",37% and 38% and 54%
same,Population Normal (%),"Fibroblast [6]; 24 h, replicate 2",62% and 61% and 45%
same,Population Pyknosed Nuclei (%),"Fibroblast [6]; 24 h, replicate 2",29% and 33% and 27%
same,Population Apoptotic (%),"Fibroblast [6]; 48 h, replicate 1",75%
same,Population Fragmented Nuclei (%),"Fibroblast [6]; 48 h, replicate 1",40%
same,Population Healthy Nuclei (%),"Fibroblast [6]; 48 h, replicate 1",44%
same,Population Hoechst High Intensity Objects (%),"Fibroblast [6]; 48 h, replicate 1",35%
same,Population Membrane Permeable-Phenotype (%),"Fibroblast [6]; 48 h, replicate 1",43%
same,Population Mitochondria Different-Phenotype (%),"Fibroblast [6]; 48 h, replicate 1",52%
same,Population Mitotic Cells (%),"Fibroblast [6]; 48 h, replicate 1",25%
same,Population Normal (%),"Fibroblast [6]; 48 h, replicate 1",64%
same,Population Pyknosed Nuclei (%),"Fibroblast [6]; 48 h, replicate 1",15%
same,Population Tubulin-Different-Phenotype (%),"Fibroblast [6]; 48 h, replicate 1",65%
same,Population Apoptotic (%),"Fibroblast [6]; 48 h, replicate 2",100%
same,Population Fragmented Nuclei (%),"Fibroblast [6]; 48 h, replicate 2",84%
same,Population Healthy Nuclei (%),"Fibroblast [6]; 48 h, replicate 2",8%
same,Population Hoechst High Intensity Objects (%),"Fibroblast [6]; 48 h, replicate 2",31%
same,Population Membrane Permeable-Phenotype (%),"Fibroblast [6]; 48 h, replicate 2",0%
same,Population Mitochondria Different-Phenotype (%),"Fibroblast [6]; 48 h, replicate 2",100%
same,Population Mitotic Cells (%),"Fibroblast [6]; 48 h, replicate 2",0%
same,Population Normal (%),"Fibroblast [6]; 48 h, replicate 2",68%
same,Population Pyknosed Nuclei (%),"Fibroblast [6]; 48 h, replicate 2",7%
same,Population Tubulin-Different-Phenotype (%),"Fibroblast [6]; 48 h, replicate 2",0%
